Assay [1] has as its target 5-hydroxytryptamine receptor 2A (Homo sapiens, UniProt P28223). Kind of assay: Agonist activity at human 5HT2A receptor expressed in HEK293 cells assessed as intracellular IP3 accumulation. It counts as functional, cell-based. In a few lines: (§1)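 Functional agonist assay read out as [3H]phosphoinositol turnover; potency expressed as pEC50.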
Assay [2] deals with T1, 5-hydroxytryptamine receptor 2C (Homo sapiens, UniProt P28335).
T1 sequence (P28335 whole entry): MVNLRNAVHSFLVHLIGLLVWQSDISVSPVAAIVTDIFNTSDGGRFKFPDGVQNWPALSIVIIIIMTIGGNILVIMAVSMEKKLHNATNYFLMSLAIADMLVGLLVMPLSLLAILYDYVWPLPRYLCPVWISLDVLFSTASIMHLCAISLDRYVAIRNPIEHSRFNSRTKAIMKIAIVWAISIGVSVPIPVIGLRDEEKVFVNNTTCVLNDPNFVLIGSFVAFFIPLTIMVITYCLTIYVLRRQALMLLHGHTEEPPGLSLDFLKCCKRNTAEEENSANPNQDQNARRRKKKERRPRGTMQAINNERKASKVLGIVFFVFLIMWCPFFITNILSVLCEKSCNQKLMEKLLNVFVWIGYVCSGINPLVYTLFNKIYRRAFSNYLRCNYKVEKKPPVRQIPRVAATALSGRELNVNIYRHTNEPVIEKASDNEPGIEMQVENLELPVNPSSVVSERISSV
Kind of assay: Agonist activity at human 5HT2C receptor expressed in HEK293 cells assessed as intracellular IP3 accumulation. It counts as functional, cell-based. In a few lines: as §1

The target in assay [3] is 5-hydroxytryptamine receptor 2B (Homo sapiens, UniProt P41595). Kind of assay: Agonist activity at human 5HT2B receptor expressed in HEK293 cells assessed as intracellular IP3 accumulation. Type of assay: functional, cell-based. In a few lines: as §1
Chain of 5-hydroxytryptamine receptor 2B (P41595 whole entry): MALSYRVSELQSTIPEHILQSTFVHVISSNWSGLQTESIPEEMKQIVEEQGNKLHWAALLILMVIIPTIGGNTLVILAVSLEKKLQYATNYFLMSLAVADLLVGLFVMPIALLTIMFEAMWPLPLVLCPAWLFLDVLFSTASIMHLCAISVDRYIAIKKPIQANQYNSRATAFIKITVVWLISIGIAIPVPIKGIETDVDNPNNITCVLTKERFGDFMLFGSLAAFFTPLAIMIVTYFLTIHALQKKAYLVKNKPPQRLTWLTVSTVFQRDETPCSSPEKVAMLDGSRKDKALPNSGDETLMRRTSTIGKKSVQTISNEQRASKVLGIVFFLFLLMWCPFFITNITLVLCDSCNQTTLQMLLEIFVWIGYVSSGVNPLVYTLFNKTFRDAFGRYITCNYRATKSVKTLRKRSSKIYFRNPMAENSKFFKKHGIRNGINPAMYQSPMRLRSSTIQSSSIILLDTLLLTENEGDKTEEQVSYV
For assay [4], the target named is Serotonin 2 receptors; 5-HT2a & 5-HT2c (Homo sapiens) (UniProt P28223+P28335). In words: Selectivity ratio of pEC50 for human 5HT2A to pEC50 for human 5HT2C.
Chain of Serotonin 2 receptors; 5-HT2a & 5-HT2c (Homo sapiens) (P28223 whole entry, looked up, one chain of several): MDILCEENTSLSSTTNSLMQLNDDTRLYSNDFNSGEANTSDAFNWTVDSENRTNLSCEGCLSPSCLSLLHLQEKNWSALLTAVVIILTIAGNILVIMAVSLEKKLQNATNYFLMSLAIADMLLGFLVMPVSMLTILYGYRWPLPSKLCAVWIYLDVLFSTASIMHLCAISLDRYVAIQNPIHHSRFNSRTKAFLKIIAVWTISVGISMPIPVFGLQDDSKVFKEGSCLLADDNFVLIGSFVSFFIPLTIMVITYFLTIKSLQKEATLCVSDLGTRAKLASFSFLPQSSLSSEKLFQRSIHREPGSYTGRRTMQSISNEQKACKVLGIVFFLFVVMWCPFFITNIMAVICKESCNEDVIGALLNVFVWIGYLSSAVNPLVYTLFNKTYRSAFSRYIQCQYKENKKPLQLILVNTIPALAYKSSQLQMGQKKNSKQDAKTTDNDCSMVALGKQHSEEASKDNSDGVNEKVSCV
The species entered for the next assay is Homo sapiens. In words: Selectivity ratio of pEC50 for human 5HT2B to pEC50 for human 5HT2C.

Chain of 5-hydroxytryptamine receptor 2A (P28223 whole entry): as the sequence (P28223 whole entry, looked up, one chain of several) above

For orientation: EC50 means the concentration giving half of the maximal effect. With `C[C@H]1CNCCc2ccc(Cl)c(Cl)c21`, the figures for the concentration for a half-maximal effect (EC50) in assay [1], in assay [2] and in assay [3] were 2510 nM, 316 nM and more than 10000 nM, respectively.
Take `CC1CNCCc2c(Cl)cc(Cl)cc21` (centres undefined): the EC50 was 126 nM in assay [1] and 794 nM in assay [3]. Further, the Selectivity ratio is 0.8 in assay [4] and 1.6 in the assay filed under Homo sapiens.
Regarding `c1ccc2c(c1)CCNCC2`, the EC50 is more than 10000 nM in assay [1], 3160 nM in assay [2] and more than 10000 nM in assay [3].
For the molecule `C[C@@H]1CNCCc2ccc(Cl)c(F)c21`, the figures for the 50% effective concentration (EC50) in assay [1], in assay [2] and in assay [3] were 1000 nM, 3.98 nM and more than 10000 nM, respectively. Moreover, the results for the Selectivity ratio (in assay [4]; in the assay filed under Homo sapiens) were 2.4 and more than 3.4, respectively.
Take `CC[C@H]1CNCCc2ccc(Cl)cc21`: the values for the EC50 in assay [1], in assay [2] and in assay [3] were 251 nM, 39.8 nM and 251 nM, respectively. The Selectivity ratio (in assay [4]; in the assay filed under Homo sapiens) was 0.8 throughout.
In the case of `CC[C@@H]1CNCCc2ccc(Cl)cc21`, the EC50 in assay [1] is 316 nM; in assay [2], 20 nM; in assay [3] it was 631 nM. Also, the Selectivity ratio came out at 1.2 in assay [4] and 1.5 in the assay filed under Homo sapiens.
As to `CC1(C)CNCCc2ccc(Cl)cc21`, the concentration giving a half-maximal response (EC50) is 1580 nM in assay [1], 200 nM in assay [2] and more than 10000 nM in assay [3].
With `C[C@H](N)Cn1ccc2cc(F)c(Cl)cc21`, the EC50 in assay [1] was 50.1 nM; in assay [2], 3.98 nM; in assay [3], 1.58 nM. The Selectivity ratio in assay [4] is 1.1; in the assay listed under Homo sapiens, -0.4.
For `CC1CNCCc2ccc(C(F)(F)F)cc21` (racemic), the half-maximal effective concentration (EC50) was 6.31 nM in assay [2] and 794 nM in assay [3]. Moreover, the Selectivity ratio came to 1.2 in assay [4] and 2.1 in the assay listed under Homo sapiens.
Regarding `CC1CNCCc2ccc(Cl)c(Cl)c21` (racemic), the concentration for a half-maximal effect (EC50) in assay [1] is 200 nM; in assay [2], 7.94 nM; in assay [3], 1580 nM. For the same molecule, the Selectivity ratio in assay [4] was determined as 1.4; in the assay listed under Homo sapiens, 2.3.
On to `CC1CNCCc2ccc(F)cc21` (racemic), for which the EC50 in assay [2] was 398 nM; in assay [3], more than 10000 nM.
In the case of `COc1ccc2c(c1)CCNCC2C` (racemic), the 50% effective concentration (EC50) is more than 10000 nM in assay [1], 1260 nM in assay [2] and more than 10000 nM in assay [3].
`CC1CNCCc2cccc(Cl)c21` (racemic): the EC50 is more than 10000 nM in assay [1], 794 nM in assay [2] and more than 10000 nM in assay [3].
For `COc1ccc2c(c1)C(C)CNCC2` (racemic), the EC50 in assay [1] is 251 nM; in assay [2], 200 nM; in assay [3], 5010 nM.
Consider `CC1CNCCc2c(Cl)cccc21` (racemic), for which the EC50 is more than 10000 nM in assay [1], 794 nM in assay [2] and more than 10000 nM in assay [3].
With `CC1CNCCc2ccccc21` (racemic), the EC50 in assay [2] is 316 nM; in assay [3] it was 3980 nM.
As for `CC1CNCCc2ccc(Cl)c(F)c21` (racemic), the results for the half-maximal effective concentration (EC50) in assay [1], in assay [2] and in assay [3] were 794 nM, 20 nM and 2510 nM, respectively. The Selectivity ratio in assay [4] worked out at 1.6; in the assay listed under Homo sapiens, 2.1.
Turning to `COc1cc2c(cc1Cl)CCNCC2C` (racemic), the EC50 is 100 nM in assay [1], 50.1 nM in assay [2] and 200 nM in assay [3]. Moreover, the Selectivity ratio in assay [4] worked out at 0.3; in the assay listed under Homo sapiens, 0.6.
On to `COc1cc2c(cc1Cl)C(C)CNCC2` (racemic), for which the Selectivity ratio (in assay [4]; in the assay filed under Homo sapiens) was 0.9 each time.
For `COc1cc2c(cc1Cl)C(C)CNCC2` (single isomer, unassigned; form 1), the Selectivity ratio in assay [4] is 1.4; in the assay filed under Homo sapiens it was 1.7.
Regarding `COc1cc2c(cc1Cl)C(C)CNCC2` (single isomer, unassigned; form 2), the figures for the Selectivity ratio (in assay [4]; in the assay listed under Homo sapiens) were 0.7 and 0.8, respectively.

These data come from ChEMBL document CHEMBL1140712 (J Med Chem, 2008).
